Key:
[1] = target: Prostaglandin E2 receptor EP1 (Cavia porcellus); test: PGE-2 (EP1 subtype) antagonistic activity as PGE2-stimulated guinea pig ileum muscle strip assay; settings: read-out: pA2 (converted)
Mus musculus = organism: Mus musculus; test: Antinociceptive activity in mouse by using phenylbenzoquinone writing assay.; assay type: functional
Method in brief: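 Mice given test compound at an initial screening dose of 30 mg/kg. ED50 determined only for compounds producing a response in seven of ten animals, with 95% confidence limits (p < 0.05).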

SMILES	Kb [1] [nM]	ED50 (Mus musculus) [mg/kg]
O=C(CCSCc1ccco1)CNC(=O)N1Cc2ccccc2Oc2ccc(Cl)cc21	63.1	–
O=C(NNC(=O)C(F)(F)C(O)c1ccccn1)N1Cc2ccccc2Oc2ccc(Cl)cc21 (stereo not drawn)	31.6	9.1
O=C(CNC(=O)C(F)(F)C(O)c1ccccn1)N1Cc2ccccc2Oc2ccc(Cl)cc21 (stereo not drawn)	–	8.1
O=C(CCSCc1ccco1)NNC(=O)N1Cc2ccccc2Oc2ccc(Cl)cc21	–	0.9
O=C(CCSCc1ccco1)NCC(=O)N1Cc2ccccc2Oc2ccc(Cl)cc21	39.8	–
O=C(CCc1ccncc1)NNC(=O)N1Cc2ccccc2Oc2ccc(Cl)cc21	316	6.8

Further lines, with some results ahead:

Kb [1] [nM]	SMILES	ED50 (Mus musculus) [mg/kg]
2000	CCS(=O)(=O)CCC(=O)NCC(=O)N1Cc2ccccc2Oc2ccc(Cl)cc21	–
2000	O=C(CCc1ccncc1)NCC(=O)N1Cc2ccccc2Oc2ccc(Cl)cc21	–
2510	CCS(=O)(=O)CCC(=O)CNC(=O)N1Cc2ccccc2Oc2ccc(Cl)cc21	–
1580	CCS(=O)(=O)CCC(=O)NNC(=O)N1Cc2ccccc2Oc2ccc(Cl)cc21	7.4
